From ChEMBL document CHEMBL1131076, “Synthesis of 9-deoxo-4''-deoxy-6,9-epoxyerythromycin derivatives: novel and acid-stable motilides” (1998)

Columns and labels:
Assay type in all cases: functional
[1] = species: Oryctolagus cuniculus; assay: Compound was evaluated for the prokinetic activity by measuring smooth muscle contractility from rabbit duodenum isolated tissue.
Outline: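 Isolated rabbit duodenum in vitro; records induction of well-coordinated smooth muscle contractions; potency given as pED50.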

[2] = tested on: Streptococcus sp.; assay: In vitro antibacterial activity against the Streptococcus sp. (No. of strains used :4)
[3] = tested on: Escherichia coli; assay: In vitro antibacterial activity against the Escherichia coli (No. of strains used :5)
[4] = tested on: Staphylococcus aureus; assay: In vitro antibacterial activity against the Staphylococcus aureus (No. of strains used :5)

MIC [2] [µg/mL] | MIC [3] [µg/mL] | MIC [4] [µg/mL] | Structure (SMILES) | pED50 [1]
 |  |  | CC[C@H]1OC(=O)[C@H](C)[C@@H](OC2C[C@@](C)(OC)C[C@H](C)O2)[C@H](C)[C@@H](OC2O[C@H](C)C[C@H](N(C)CC#N)[C@H]2O)[C@@]2(C)C[C@H](C)[C@H](O2)[C@H](C)[C@@H](O)[C@]1(C)O (some centres not stated) | 5.71
 |  |  | CC[C@H]1OC(=O)[C@H](C)[C@@H](OC2C[C@@](C)(OC)C[C@H](C)O2)[C@H](C)[C@@H](OC2O[C@H](C)C[C@H](N(C)C(C)C)[C@H]2O)[C@@]2(C)C[C@H](C)[C@H](O2)[C@H](C)[C@@H](O)[C@]1(C)O (some centres not stated) | 7.75
 |  |  | CC[C@H]1OC(=O)[C@H](C)[C@@H](OC2C[C@@](C)(OC)C[C@H](C)O2)[C@H](C)[C@@H](OC2O[C@H](C)C[C@H](N(C)CC)[C@H]2O)[C@@]2(C)CC(C)=C(O2)[C@H](C)[C@@H](O)[C@H]1C (some centres not stated) | 7.22
 |  |  | CC[C@H]1OC(=O)[C@H](C)[C@@H](OC2C[C@@](C)(OC)C[C@H](C)O2)[C@H](C)[C@@H](OC2O[C@H](C)C[C@H](N(C)CCF)[C@H]2O)[C@@]2(C)C[C@H](C)[C@H](O2)[C@H](C)[C@@H](O)[C@]1(C)O (some centres not stated) | 6.67
 |  |  | CC[C@H]1OC(=O)[C@H](C)[C@@H](OC2C[C@@](C)(OC)C[C@H](C)O2)[C@H](C)[C@@H](OC2O[C@H](C)C[C@H](N(C)CCN)[C@H]2O)[C@@]2(C)C[C@H](C)[C@H](O2)[C@H](C)[C@@H](O)[C@]1(C)O (some centres not stated) | 6.43
 |  |  | CC[C@H]1OC(=O)[C@H](C)[C@@H](OC2C[C@@](C)(OC)C[C@H](C)O2)[C@H](C)[C@@H](OC2O[C@H](C)C[C@H](N(C)Cc3ccccc3)[C@H]2O)[C@@]2(C)C[C@H](C)[C@H](O2)[C@H](C)[C@@H](O)[C@]1(C)O (some centres not stated) | 4
> 100 | > 100 | > 100 | CC[C@H]1OC(=O)[C@H](C)[C@@H](OC2C[C@@](C)(OC)C[C@H](C)O2)[C@H](C)[C@@H](OC2O[C@H](C)C[C@H](N(C)CCO)[C@H]2O)[C@@]2(C)C[C@H](C)[C@H](O2)[C@H](C)[C@@H](O)[C@]1(C)O (some centres not stated) | 8.11
 |  |  | CC[C@H]1OC(=O)[C@H](C)[C@@H](OC2C[C@@](C)(OC)C[C@H](C)O2)[C@H](C)[C@@H](OC2O[C@H](C)C[C@H](NC)[C@H]2O)[C@@]2(C)C[C@H](C)[C@H](O2)[C@H](C)[C@@H](O)[C@]1(C)O (some centres not stated) | 7.64
> 100 | > 100 | > 100 | CC[C@H]1OC(=O)[C@H](C)[C@@H](OC2C[C@@](C)(OC)C[C@H](C)O2)[C@H](C)[C@@H](OC2O[C@H](C)C[C@H](N(C)C)[C@H]2O)[C@@]2(C)C[C@H](C)[C@H](O2)[C@H](C)[C@@H](O)[C@]1(C)O (some centres not stated) | 7.93
 |  |  | CC[C@H]1OC(=O)[C@H](C)[C@@H](OC2C[C@@](C)(OC)C[C@H](C)O2)[C@H](C)[C@@H](OC2O[C@H](C)C[C@H](N(C)C)[C@H]2O)[C@@]2(C)C[C@@H](C)[C@H](O2)[C@H](C)[C@@H](O)[C@]1(C)O (some centres not stated) | 7.8
 |  |  | CCCCN(C)[C@H]1C[C@@H](C)OC(O[C@@H]2[C@@H](C)[C@H](OC3C[C@@](C)(OC)C[C@H](C)O3)[C@@H](C)C(=O)O[C@H](CC)[C@@](C)(O)[C@H](O)[C@@H](C)[C@H]3O[C@]2(C)C[C@@H]3C)[C@@H]1O (some centres not stated) | 4.71
> 100 | > 100 | > 100 | CC[C@H]1OC(=O)[C@H](C)[C@@H](OC2C[C@@](C)(OC)C[C@H](C)O2)[C@H](C)[C@@H](OC2O[C@H](C)C[C@H](N(C)CC)[C@H]2O)[C@@]2(C)C[C@H](C)[C@H](O2)[C@H](C)[C@@H](O)[C@]1(C)O (some centres not stated) | 8.54
 |  |  | CC[C@H]1OC(=O)[C@H](C)[C@@H](OC2C[C@@](C)(OC)C[C@H](C)O2)[C@H](C)[C@@H](OC2O[C@H](C)C[C@H](N(C)C)[C@H]2O)[C@@]2(C)C[C@@H](C)[C@@H](O2)[C@H](C)[C@@H](O)[C@]1(C)O (some centres not stated) | 5.45
